Data: ChEMBL document CHEMBL1134841, “Antimalarial alkoxylated and hydroxylated chalcones [corrected]: structure-activity relationship analysis” (J Med Chem, 2001)

What was measured:
[1] = tested on: Plasmodium falciparum; assay: Inhibition of [3H]hypoxanthine incorporation in Plasmodium falciparum K1; type: functional, organism-based
In short: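 K1 (chloroquine-resistant) parasites cultured in RPMI-1640 with 5% sodium bicarbonate and 10% type O human serum. DMSO stocks were serially diluted 10-fold in medium, covering a 10^6-fold range. Infected erythrocytes at 1–2% parasitemia and 1.5% hematocrit were incubated at 37 °C in a candle jar for 24 h. [3H]hypoxanthine was then added for a further 24 h, cells harvested and scintillation counted. IC50 from nonlinear logistic fit versus untreated control.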

[2] = Ratio of average life span of compound-treated mice (100 mg/kg, ip, 3 days) to that of mice treated with chloroquine (T/C-CQ); type: functional
In short: (§1)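 Swiss albino mice (male, 4 weeks, ~25 g) inoculated ip with 10^7 P. berghei ANKA parasitized erythrocytes (day 0). Test compound 100 mg/kg/day ip in DMSO, days 1–3, three mice per compound. Control infected groups: DMSO or 4'-butoxy-2,4-dimethoxychalcone (100 mg/kg in DMSO, ip, days 1–3), or chloroquine (52 mg/kg ip in 0.5% Tween buffer pH 7.4, day 1). Survival followed; ratio of mean life spans.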

[3] = tested on: Mus musculus; assay: Ratio of average life span of compound-treated mice (100 mg/kg, ip, 3 days) to that of mice receiving DMSO (T/C-untreated); type: functional; in short: as §1
[4] = tested on: Mus musculus; assay: Ratio of average life span of compound-treated mice (100 mg/kg, ip, 3 days) to that of mice treated with 4''-butoxy-2,4-dimethoxychalcone (comp.41); type: functional; in short: as §1

SMILES	IC50 ([1]; Plasmodium falciparum, 48 h) [µM]	further results
COc1ccc(C(=O)/C=C/c2ccc(C(F)(F)F)cc2)c(OC)c1	5.9	T/C-CQ [2]: 0.84; T/C untreated [3]: 1.67; T/C 41 [4]: 1.67
COc1ccc(C(=O)/C=C/c2cnc3ccccc3c2)c(OC)c1OC	2	T/C-CQ [2]: 0.96; T/C untreated [3]: 1.91; T/C 41 [4]: 1.91
O=C(/C=C/c1ccc(Cl)cc1Cl)c1ccc(O)cc1O	68.5	T/C-CQ [2]: 0.94; T/C untreated [3]: 1.32; T/C 41 [4]: 1.36
COc1ccc(/C=C/C(=O)c2ccc(O)cc2O)c(OC)c1	56.4	
COc1ccc(C(=O)/C=C/c2ccc(F)cc2Cl)c(OC)c1	600	
COc1ccc(C(=O)/C=C/c2ccc(F)cc2)c(OC)c1OC	9.5	T/C-CQ [2]: 0.69; T/C untreated [3]: 1.37; T/C 41 [4]: 1.37
COc1ccc(C(=O)/C=C/c2ccc(C(F)(F)F)cc2)c(OC)c1OC	3	T/C-CQ [2]: 0.74; T/C untreated [3]: 1.46; T/C 41 [4]: 1.46
O=C(/C=C/c1ccc2ccccc2c1)c1ccc(O)cc1O	20	T/C-CQ [2]: 1.05; T/C untreated [3]: 1.91; T/C 41 [4]: 1.2
COc1ccc(C(=O)/C=C/c2ccccc2)c(OC)c1OC	15.8	
COc1ccc(C(=O)/C=C/c2ccc(Cl)cc2Cl)c(OC)c1OC	5.4	T/C-CQ [2]: 0.48; T/C untreated [3]: 0.94; T/C 41 [4]: 0.94
COc1ccc(C(=O)/C=C/c2ccc(F)cc2F)c(OC)c1OC	18.5	
COc1ccc(C(=O)/C=C/c2ccc(N(C)C)cc2)c(OC)c1 (stereo in doubt; 103)		IC50 [1]: 55.3 µM
O=C(/C=C/c1cnc2ccccc2c1)c1ccc(O)cc1O	16.1	T/C-CQ [2]: 0.77; T/C untreated [3]: 1.08; T/C 41 [4]: 1.11
COc1ccc(C(=O)/C=C/c2ccc([N+](=O)[O-])cc2)c(OC)c1 (stereo in doubt; 115)		IC50 [1]: 100 µM
COc1ccc(C(=O)/C=C/c2cnc3ccccc3c2)c(OC)c1	2.2	T/C-CQ [2]: 0.65; T/C untreated [3]: 1.29; T/C 41 [4]: 1.29
O=C(/C=C/c1ccccn1)c1ccc(O)cc1O	19.7	T/C-CQ [2]: 0.81; T/C untreated [3]: 1.47; T/C 41 [4]: 0.93
O=C(/C=C/c1ccccc1)c1ccc(O)cc1 [4'-HYDROXYCHALCONE]	29.6	
COc1ccc(/C=C/C(=O)c2ccc(OC)c(OC)c2OC)c(OC)c1	16.5	
COc1ccc(C(=O)/C=C/c2cnc3ccccc3c2)cc1	4.8	T/C-CQ [2]: 0.49; T/C untreated [3]: 0.98; T/C 41 [4]: 1.03
CCN(CC)CCCC(C)Nc1ccnc2cc(Cl)ccc12 (configuration not stated) [CHLOROQUINE]		T/C untreated [3]: 1.81; T/C 41 [4]: 1.71

SMILES	IC50 ([1]; Plasmodium falciparum, 48 h) [µM]	further results
CCc1ccc(/C=C/C(=O)c2ccc(OC)cc2OC)cc1	2.4	T/C-CQ [2]: 1.18; T/C untreated [3]: 2.33; T/C 41 [4]: 2.33
COc1ccc(C(=O)/C=C/c2ccc(Cl)cc2Cl)c(OC)c1	18.8	
COc1ccc(C(=O)/C=C/c2ccc(F)cc2F)c(OC)c1	6.2	T/C-CQ [2]: 0.52; T/C untreated [3]: 1.04; T/C 41 [4]: 1.04
COc1ccc(/C=C/C(=O)c2ccc(OC)cc2OC)c(OC)c1	2.1	T/C-CQ [2]: 0.5; T/C untreated [3]: 0.98; T/C 41 [4]: 0.98
O=C(/C=C/c1ccnc2ccccc12)c1ccc(O)cc1O	92.8	
COc1ccc(C(=O)/C=C/c2ccccc2Cl)c(OC)c1OC	41.5	
O=C(/C=C/c1ccc(Cl)cc1)c1ccc(O)cc1O	12.3	T/C-CQ [2]: 0.71; T/C untreated [3]: 1.41; T/C 41 [4]: 1.48
COc1ccc(C(=O)/C=C/c2ccc([N+](=O)[O-])cc2)c(OC)c1 (stereo in doubt; 109)		IC50 [1]: 415 µM
COc1ccc(C(=O)/C=C/c2ccnc3ccccc23)c(OC)c1OC	60	
COc1ccc(C(=O)/C=C/c2cccc(Cl)c2)c(OC)c1OC	24.4	
COc1ccc(C(=O)/C=C/c2ccc(F)cc2)cc1	14.4	T/C-CQ [2]: 1.22; T/C untreated [3]: 2.2; T/C 41 [4]: 1.83
COc1ccc(C(=O)/C=C/c2ccc(OC)cc2OC)cc1	6.4	T/C-CQ [2]: 0.46; T/C untreated [3]: 0.92; T/C 41 [4]: 0.97
O=C(/C=C/c1cccc2ccccc12)c1ccc(O)cc1O	24.8	
O=C(/C=C/c1ccc(Cl)c(Cl)c1)c1ccc(O)cc1	18.4	T/C-CQ [2]: 0.71; T/C untreated [3]: 1.28; T/C 41 [4]: 0.81
O=C(/C=C/c1ccccn1)c1ccc(O)cc1	16.3	T/C-CQ [2]: 0.49; T/C untreated [3]: 0.99; T/C 41 [4]: 1.03
O=C(/C=C/c1ccncc1)c1ccc(O)cc1O	122	
O=C(/C=C/c1ccc(F)cc1F)c1ccc(O)cc1O	16	T/C-CQ [2]: 1.23; T/C untreated [3]: 1.73; T/C 41 [4]: 1.78
COc1ccc(C(=O)/C=C/c2ccccc2)c(OC)c1	55.5	
CCOc1ccc(C(=O)/C=C/c2ccccc2)cc1	43	
CCCCOc1ccc(C(=O)/C=C/c2ccc(OC)cc2OC)cc1	108	T/C-CQ [2]: 0.57; T/C untreated [3]: 1.08

More lines, main results first:

IC50 ([1]; Plasmodium falciparum, 48 h) [µM]	SMILES	further results
298	COc1ccc(C(=O)/C=C/c2ccc(Cl)c(Cl)c2)c(OC)c1	
70	COc1ccc(C(=O)/C=C/c2ccc(C)cc2)cc1	
322	COc1ccc(C(=O)/C=C/c2ccc(F)cc2)c(OC)c1	
16.5	CCc1ccc(/C=C/C(=O)c2ccc(OC)c(OC)c2OC)cc1	
342	COc1ccc(C(=O)/C=C/c2ccc(Cl)cc2)c(OC)c1	
16	COc1ccc(C(=O)/C=C/c2ccc(Cl)cc2Cl)cc1	
26.8	COc1ccc(C(=O)/C=C/c2ccc(F)cc2F)cc1	
320	COc1ccc(C(=O)/C=C/c2cccc3ccccc23)c(OC)c1	
20.9	CCCCc1ccc(/C=C/C(=O)c2ccc(O)cc2)cc1	
24.1	CCOc1ccc(C(=O)/C=C/c2ccc(F)cc2)cc1	
25	COc1ccc(/C=C/C(=O)c2ccc(OC)c(OC)c2OC)cc1	
28.1	CCOc1ccc(C(=O)/C=C/c2ccc(F)cc2F)cc1	
33.1	O=C(/C=C/c1cccc(Cl)c1)c1ccc(O)cc1	
25.4	Cc1ccc(/C=C/C(=O)c2ccc(O)cc2)cc1	
96	CCOc1ccc(C(=O)/C=C/c2ccc(Cl)cc2Cl)cc1	
25.6	COc1ccc(C(=O)/C=C/c2ccc(C)cc2)c(OC)c1OC	
39.9	O=C(/C=C/c1cccc2ccccc12)c1ccc(O)cc1	
542	COc1ccc(C(=O)/C=C/c2ccc(Br)cc2)c(OC)c1	
33	CCOc1ccc(C(=O)/C=C/c2ccc(OC)cc2)cc1	
24.9	CCOc1ccc(C(=O)/C=C/c2cnc3ccccc3c2)cc1	
19	COc1ccc(C(=O)/C=C/c2ccc(C(F)(F)F)cc2)cc1	
26.2	COc1ccc(C(=O)/C=C/c2ccc(-c3ccccc3)cc2)c(OC)c1OC	
27.5	O=C(/C=C/c1ccc2ccccc2c1)c1ccc(O)cc1	
24	CCOc1ccc(C(=O)/C=C/c2ccc(C(F)(F)F)cc2)cc1	
540	CCOc1ccc(C(=O)/C=C/c2ccc(C#N)cc2)cc1	

IC50 ([1]; Plasmodium falciparum, 48 h) [µM]	SMILES	further results
25.8	Cc1cccc(/C=C/C(=O)c2ccc(O)cc2)c1	
24.5	O=C(/C=C/c1ccc(Cl)cc1Cl)c1ccc(O)cc1	
27	COc1ccc(C(=O)/C=C/c2ccnc3ccccc23)c(OC)c1	
30.4	O=C(/C=C/c1ccc(C(F)(F)F)cc1)c1ccc(O)cc1	
41	O=C(/C=C/c1cnc2ccccc2c1)c1ccc(O)cc1	
21.7	O=C(/C=C/c1ccc(F)cc1)c1ccc(O)cc1	
128	COc1ccc(/C=C/C(=O)c2ccc(OC)cc2OC)cc1 [METOCHALCONE]	
30	CCOc1ccc(C(=O)/C=C/c2ccc(N(C)C)cc2)cc1	
26.5	O=C(/C=C/c1ccc(C(F)(F)F)cc1)c1ccc(O)cc1O	
61.7	O=C(/C=C/c1ccccc1Cl)c1ccc(O)cc1	
32.2	COc1ccc(/C=C/C(=O)c2ccc(O)cc2)cc1	
43	COc1ccc(C(=O)/C=C/c2ccnc3ccccc23)cc1	
51	O=C(/C=C/c1ccnc2ccccc12)c1ccc(O)cc1	
21.7	COc1ccc(/C=C/C(=O)c2ccc(OC)cc2)cc1 [4,4'-DIMETHOXYCHALCONE]	
22.5	COc1ccc(C(=O)/C=C/c2ccc([N+](=O)[O-])cc2)c(OC)c1OC	
38	O=C(/C=C/c1ccc(Cl)cc1)c1ccc(O)cc1	
18	COc1ccc(C(=O)/C=C/c2ccc(N(C)C)cc2)c(OC)c1OC	
93.8	COc1ccc(C(=O)/C=C/c2ccc(C)cc2)c(OC)c1	
14.5	COc1ccc(C(=O)/C=C/c2ccc(Cl)cc2)c(OC)c1OC	
39	CCOc1ccc(C(=O)/C=C/c2ccc([N+](=O)[O-])cc2)cc1	
30	CCOc1ccc(C(=O)/C=C/c2ccc(OC)cc2OC)cc1	
38	CCOc1ccc(C(=O)/C=C/c2ccc(C)cc2)cc1	
20.4	O=C(/C=C/c1ccc([N+](=O)[O-])cc1)c1ccc(O)cc1	
100	CCOc1ccc(C(=O)/C=C/c2ccnc3ccccc23)cc1	
